Source: ChEMBL document CHEMBL1139935, “Discovery of novel indazole-linked triazoles as antifungal agents” (2007)
Values after ≈ are worked out from the molar mass of the structure shown.

Key:
[1] = system: Candida albicans; test: Antifungal activity against Candida albicans ATCC 36082 by broth microdilution assay; type: functional
[2] = system: Nakaseomyces glabratus; test: Antifungal activity against Candida glabrata ATCC 34138 by broth microdilution assay; type: functional
[3] = system: Pichia kudriavzevii; test: Antifungal activity against Candida krusei ATCC 6528 by broth microdilution assay; type: functional
[4] = system: Clavispora lusitaniae; test: Antifungal activity against Candida lusitaniae ATCC 42720 by broth microdilution assay; type: functional
[5] = system: Candida tropicalis; test: Antifungal activity against Candida tropicalis ATCC 750 by broth microdilution assay; type: functional
[6] = system: Candida parapsilosis; test: Antifungal activity against Candida parapsilosis ATCC 21019 by broth microdilution assay; type: functional; conditions: Lodderomyces parapsilosis
[7] = system: Aspergillus fumigatus; test: Antifungal activity against Aspergillus fumigatus ATCC 16424 by broth microdilution assay; type: functional
[8] = system: Aspergillus flavus; test: Antifungal activity against Aspergillus flavus ATCC MYA-1004 by broth microdilution assay; type: functional
[9] = system: Aspergillus terreus; test: Antifungal activity against Aspergillus terreus ATCC 28301 by broth microdilution assay; type: functional
[10] = system: Aspergillus niger; test: Antifungal activity against Aspergillus niger ATCC 9042 by broth microdilution assay; type: functional
[11] = system: Cryptococcus neoformans; test: Antifungal activity against Cryptococcus neoformans ATCC 24065 by broth microdilution assay
[12] = system: Candida albicans; test: Antifungal activity against systemic Candida albicans ATCC 36082 infection model in ICR mouse assessed as survival at 20 mg/kg, po; type: functional
How it was run: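 C. albicans ATCC 36082 given systemically, about 5 × 10⁵ cells per animal. Oral dosing at 20 mg/kg once daily started 2 h post-infection and continued for 7 consecutive days. Read-out was mean survival days, compared against an untreated infected control group.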

[13] = system: HepG2; test: Cytotoxicity against human HepG2 cells by neutral red uptake assay; type: functional
How it was run: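 Human hepatoma HepG2 cells; neutral red uptake read-out following a previously described protocol; the value is the CC50 (concentration giving half-maximal cytotoxicity); ketoconazole served as reference agent.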

SMILES | MIC80 [1] [mg/L] | MIC80 [2] [mg/L] | MIC80 [3] [mg/L] | MIC80 [4] [mg/L] | MIC80 [5] [mg/L] | MIC80 [6] [mg/L] | MIC80 [7] [mg/L] | MIC80 [8] [mg/L] | MIC80 [9] [mg/L] | MIC80 [10] [mg/L] | MIC80 [11] [mg/L] | Survival [12] [days] | CC50 [13] [µM]
C[C@@H](c1ncncc1F)[C@](O)(Cn1cncn1)c1ccc(F)cc1F [VORICONAZOLE] | ≤ 0.015 | 4 (≈ 11.5 µM) | 1 (≈ 2.86 µM) | 0.063 (≈ 0.18 µM) | 0.25 (≈ 0.716 µM) | 0.25 (≈ 0.716 µM) | 0.25 (≈ 0.716 µM) | 0.5 (≈ 1.43 µM) | 1 (≈ 2.86 µM) | 1 (≈ 2.86 µM) | 0.125 (≈ 0.358 µM) | – | –
C[C@@H](c1nc(-c2ccc(C#N)cc2)cs1)[C@](O)(Cn1cncn1)c1ccc(F)cc1F [RAVUCONAZOLE] | ≤ 0.015 | 2 (≈ 4.57 µM) | 0.125 (≈ 0.286 µM) | ≤ 0.015 | ≤ 0.015 | ≤ 0.015 | 0.125 (≈ 0.286 µM) | 0.5 (≈ 1.14 µM) | 0.5 (≈ 1.14 µM) | 1 (≈ 2.29 µM) | ≤ 0.015 | – | –
C[C@@H](n1cnc2cc(Cl)ccc2c1=O)[C@](O)(Cn1cncn1)c1ccc(F)cc1F [ALBACONAZOLE] | ≤ 0.015 | 8 (≈ 18.5 µM) | 0.25 (≈ 0.579 µM) | ≤ 0.015 | 0.031 (≈ 0.0718 µM) | ≤ 0.015 | 0.5 (≈ 1.16 µM) | 0.5 (≈ 1.16 µM) | 1 (≈ 2.32 µM) | 2 (≈ 4.63 µM) | ≤ 0.015 | – | –
C[C@@H](n1ncc2cc(Cl)ccc21)[C@](O)(Cn1cncn1)c1ccc(F)cc1F | ≤ 0.015 | 4 (≈ 9.91 µM) | 2 (≈ 4.95 µM) | ≤ 0.015 | 0.5 (≈ 1.24 µM) | 0.125 (≈ 0.31 µM) | 2 (≈ 4.95 µM) | 4 (≈ 9.91 µM) | 4 (≈ 9.91 µM) | 8 (≈ 19.8 µM) | 0.031 (≈ 0.0768 µM) | – | –
OC(Cn1cncn1)(Cn1cncn1)c1ccc(F)cc1F [FLUCONAZOLE] | 2 (≈ 6.53 µM) | > 8 | > 8 | 8 (≈ 26.1 µM) | > 8 | > 8 | > 128 | > 128 | > 128 | > 128 | 8 (≈ 26.1 µM) | – | –
C[C@@H](n1ncc2cc(N(C)C)ccc21)[C@](O)(Cn1cncn1)c1ccc(F)cc1F | 0.063 (≈ 0.153 µM) | 8 (≈ 19.4 µM) | 1 (≈ 2.42 µM) | 0.063 (≈ 0.153 µM) | 0.5 (≈ 1.21 µM) | 0.5 (≈ 1.21 µM) | 1 (≈ 2.42 µM) | 1 (≈ 2.42 µM) | 2 (≈ 4.85 µM) | 2 (≈ 4.85 µM) | 0.25 (≈ 0.606 µM) | – | –
C[C@@H](n1ncc2ccc([N+](=O)[O-])cc21)[C@](O)(Cn1cncn1)c1ccc(F)cc1F | ≤ 0.015 | 8 (≈ 19.3 µM) | 0.5 (≈ 1.21 µM) | ≤ 0.015 | ≤ 0.015 | ≤ 0.015 | 2 (≈ 4.83 µM) | 2 (≈ 4.83 µM) | 2 (≈ 4.83 µM) | 4 (≈ 9.65 µM) | 0.25 (≈ 0.603 µM) | – | –
C[C@@H](n1ncc2cc([N+](=O)[O-])ccc21)[C@](O)(Cn1cncn1)c1ccc(F)cc1F | ≤ 0.015 | 4 (≈ 9.65 µM) | 0.25 (≈ 0.603 µM) | ≤ 0.015 | 0.031 (≈ 0.0748 µM) | 0.031 (≈ 0.0748 µM) | 1 (≈ 2.41 µM) | 1 (≈ 2.41 µM) | 2 (≈ 4.83 µM) | 2 (≈ 4.83 µM) | 0.063 (≈ 0.152 µM) | 12.4 | –
C[C@@H]1[C@H](O)[C@@H](C)/C=C/C=C/C=C/C=C/C=C/C=C/C=C/[C@H](O[C@@H]2O[C@H](C)[C@@H](O)[C@H](N)[C@@H]2O)C[C@@H]2O[C@](O)(C[C@@H](O)C[C@@H](O)[C@H](O)CC[C@@H](O)C[C@@H](O)CC(=O)O[C@H]1C)C[C@H](O)[C@H]2C(=O)O [AMPHOTERICIN B] | – | – | – | – | – | – | 1 (≈ 1.08 µM) | 4 (≈ 4.33 µM) | 2 (≈ 2.16 µM) | 0.5 (≈ 0.541 µM) | – | – | –
NN(Cc1ccccc1)C[C@](O)(Cn1cncn1)c1ccc(F)cc1F | 1 (≈ 2.78 µM) | – | – | – | – | – | – | – | – | – | – | – | –
C[C@@H](n1ncc2ccccc21)[C@](O)(Cn1cncn1)c1ccc(F)cc1F | ≤ 0.015 | 2 (≈ 5.41 µM) | 0.5 (≈ 1.35 µM) | 0.063 (≈ 0.171 µM) | 0.125 (≈ 0.338 µM) | 0.063 (≈ 0.171 µM) | 2 (≈ 5.41 µM) | 1 (≈ 2.71 µM) | 2 (≈ 5.41 µM) | 4 (≈ 10.8 µM) | 0.063 (≈ 0.171 µM) | 7.2 | 599
CC(=O)N1CCN(c2ccc(OCC3COC(Cn4ccnc4)(c4ccc(Cl)cc4Cl)O3)cc2)CC1 (stereo not given) [KETOCONAZOLE] | – | 4 (≈ 7.53 µM) | – | – | – | – | – | – | – | – | – | – | 51
C[C@@H](n1cc2cc(F)ccc2n1)[C@](O)(Cn1cncn1)c1ccc(F)cc1F | ≤ 0.015 | 4 (≈ 10.3 µM) | 0.5 (≈ 1.29 µM) | ≤ 0.015 | 0.125 (≈ 0.323 µM) | 0.031 (≈ 0.08 µM) | 0.25 (≈ 0.645 µM) | 0.5 (≈ 1.29 µM) | 0.5 (≈ 1.29 µM) | 1 (≈ 2.58 µM) | 0.063 (≈ 0.163 µM) | – | –
